# High-throughput results (PubChem BioAssay)
# Hits are enriched below; roughly 2.9% of the tested compounds scored in any of these assays.
# M18AAP inhibitor: PfM18AAP enzyme inhibition | recombinant PfM18AAP, H-Glu-NHMec fluorogenic cleavage | inhibition, % at 7.35 µM | 1.2% of 290,000 active | AID 1822;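 active = inhibition above the campaign mean inhibition over all tested compounds plus 3 SD, cut at about 28% in these data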;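 also: 0% = plate median of test compound wells and 100% = 2 mM ZnCl2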
# EBNA-1 inh: blocks EBNA-1 binding to DNA | EBNA-1 DNA binding, fluorescence polarization | inhibition, % at 14.8 µM | 0.34% of 300,000 active | AID 1950; in the data active = inhibition above about 28%
# Apaf1 inhib: blocks human Apaf-1 apoptosome activity; reconstituted apoptosome caspase-3 activity, DEVD-Rh110 fluorescence; inhibition, % at 20 µM; 0.71% of 330,000 active; AID 489030; active = inhibition of at least 40% at 20 µM;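 also: plate controls were DMSO wells for no effect and DEVD-CHO caspase inhibitor wells for full effect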
# Target sequence (O14727 whole entry, looked up): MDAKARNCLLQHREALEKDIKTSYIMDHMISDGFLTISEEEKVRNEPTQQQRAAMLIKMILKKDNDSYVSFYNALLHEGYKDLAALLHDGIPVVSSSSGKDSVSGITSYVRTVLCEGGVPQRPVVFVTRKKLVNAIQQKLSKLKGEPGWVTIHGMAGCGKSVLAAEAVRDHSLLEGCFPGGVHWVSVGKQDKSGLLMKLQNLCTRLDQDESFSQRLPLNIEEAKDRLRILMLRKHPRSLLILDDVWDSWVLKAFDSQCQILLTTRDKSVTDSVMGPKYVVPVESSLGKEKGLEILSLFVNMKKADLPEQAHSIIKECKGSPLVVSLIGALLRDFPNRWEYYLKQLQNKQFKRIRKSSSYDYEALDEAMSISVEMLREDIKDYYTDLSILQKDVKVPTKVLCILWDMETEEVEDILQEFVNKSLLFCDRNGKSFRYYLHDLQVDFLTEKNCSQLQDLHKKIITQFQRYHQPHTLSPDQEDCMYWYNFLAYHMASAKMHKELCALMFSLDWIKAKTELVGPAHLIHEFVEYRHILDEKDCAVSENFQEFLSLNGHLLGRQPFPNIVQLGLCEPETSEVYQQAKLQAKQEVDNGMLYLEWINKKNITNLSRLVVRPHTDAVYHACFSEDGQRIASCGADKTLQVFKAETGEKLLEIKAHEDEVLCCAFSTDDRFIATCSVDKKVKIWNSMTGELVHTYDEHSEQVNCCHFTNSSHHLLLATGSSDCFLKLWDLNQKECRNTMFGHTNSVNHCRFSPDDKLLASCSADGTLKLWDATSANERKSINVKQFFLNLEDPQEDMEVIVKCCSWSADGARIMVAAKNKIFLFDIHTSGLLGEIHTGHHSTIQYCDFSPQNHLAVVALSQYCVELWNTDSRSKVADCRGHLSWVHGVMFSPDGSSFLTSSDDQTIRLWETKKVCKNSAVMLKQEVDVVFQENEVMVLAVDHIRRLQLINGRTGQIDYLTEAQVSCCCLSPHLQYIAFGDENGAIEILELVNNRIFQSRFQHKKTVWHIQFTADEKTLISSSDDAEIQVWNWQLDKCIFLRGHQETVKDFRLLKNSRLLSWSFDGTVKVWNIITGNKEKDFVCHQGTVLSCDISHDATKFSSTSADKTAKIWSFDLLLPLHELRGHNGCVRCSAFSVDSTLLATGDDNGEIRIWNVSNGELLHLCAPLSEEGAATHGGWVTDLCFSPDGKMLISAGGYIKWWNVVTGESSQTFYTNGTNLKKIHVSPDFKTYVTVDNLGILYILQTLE
#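 Medium: Hepes buffer, pH 7.5 / System: biochemical Apaf-1 apoptosome reconstitution / Measured by: Rh110 fluorescence, excitation 480 nm, emission 540 nm / Times: compound with Apaf-1, dATP, procaspase-3 30 min, then 50 min reaction, room temperature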
# UBC13 inh: inhibitors of human UBC13 polyubiquitin chain formation. P61088. TR-FRET. inhibition, % at 20 µM. 0.47% of 330,000 active; in the data active = inhibition above about 45%, passing the limit was not always enough
# ZTA counter: ZTA (EBV) inhibition in EBNA-1 counter-screen. P03206. ZTA-DNA binding, fluorescence polarization. inhibition, % at 11 µM. 0.15% of 320,000 active; in the data active = inhibition above about 33%
# PfGluPho inh: PfG6PD (Plasmodium falciparum) enzyme inhibition | PfGluPho enzyme, NADPH resazurin-diaphorase fluorescence | inhibition, % at 20 µM | 0.78% of 350,000 active | AID 504690;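 active = inhibition reaching at least a set limit at 20 µM in the primary screen, cut at about 59% in these data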;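 also: 0% = DMSO wells with substrate and 100% = DMSO wells lacking glucose-6-phosphate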
# PfG6PD confirm: confirmation of Plasmodium falciparum G6PD inhibitors; AID 504753; shares compounds with PfGluPho inh; recombinant PfGluPho, NADPH-diaphorase-resazurin fluorescence; 34% of 2,400 active; inhibition, % at 20 µM;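 active = inhibition of at least 50% at 20 µM in any single replicate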;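 also: 0% = DMSO with substrate and 100% = DMSO lacking glucose-6-phosphate substrate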
# Diaphorase 10uM: counter-screen for P. falciparum G6PD inhibitors: diaphorase inhibitors, oxidizers; shares compounds with PfGluPho inh; diaphorase-coupled resazurin reduction, fluorescence, NADPH 10 uM; inhibition, % at 20 µM; 39% of 820 active; AID 504862;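 active = average inhibition reaching 50% or more with the compound at 20 µM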;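 also: resorufin red fluorescence formed as diaphorase reduces resazurin using NADPH; 0% = DMSO with enzyme and 100% = DMSO without enzyme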
# Diaph ctr 30uM: diaphorase inhibition or oxidation at 30 uM NADPH; inhibition, % at 20 µM; Diaphorase/resazurin coupled assay, resorufin fluorescence; shares compounds with PfGluPho inh; 29% of 820 active;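 active = inhibition averaging 50% or more, tested at 20 µM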;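 also: 0% = DMSO with enzyme and 100% = DMSO wells lacking diaphorase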
# * = called active by the depositor; / = not tested or not shown.
SMILES,M18AAP inhibitor,EBNA-1 inh,Apaf1 inhib,UBC13 inh,ZTA counter,PfGluPho inh,PfG6PD confirm,others
CCC(C)(C)n1nnnc1C(c1ccc2ncccc2c1)N1CCN(c2ccc(O)cc2)CC1 (stereo unspecified),31*,-2,-2,4,-5,46,35,
Cc1ccc(S(=O)(=O)N(C)c2ccc(OCC(=O)Nc3cc(C(=O)O)ccc3Cl)cc2)cc1,/,/,/,/,/,-22,/,
O=C(c1ccccc1Cl)N(C(=O)c1ccccc1Cl)c1nccc(-c2cccs2)n1,-2,11,15,-18,-9,110*,69*,Diaphorase 10uM=73*;Diaph ctr 30uM=65*
COc1cccc(C(=O)Nc2nnc(S(=O)(=O)N(C)Cc3ccccc3)s2)c1,2,8,-6,4,7,88*,77*,Diaphorase 10uM=62*;Diaph ctr 30uM=39
O=C1CCc2cc(S(=O)(=O)Nc3ccccc3)cc3c2N1CC3,/,-24,0,1,-7,6,/,
CC(C)C(NC(=O)C1CCCCC1)C(=O)NC1=NCCS1 (stereo unspecified),-7,6,-4,6,-2,-11,/,
COc1ccccc1/C=N/NC(=O)CSc1ccc2ccccc2n1,-2,-9,18,4,8,119*,85*,Diaphorase 10uM=97*;Diaph ctr 30uM=86*
Nc1cc(=O)[nH]c(SCC(=O)Nc2ccccc2Sc2ccc(Cl)cc2)n1,5,12,-3,-4,4,50,/,
O=C(NC1CCCCCC1)C(=S)N1CCOCC1,16,4,-13,-10,10,59*,24,
O=C(Nc1ccccc1)c1cc2ccccc2s1,/,/,/,/,/,71*,15,
Clc1ccc2nc(SCc3nnc(-c4ccccc4)o3)[nH]c2c1,-2,-10,5,-2,-21,113*,44,
COc1ccc(-c2sc3ccc(N4CCOCC4)cc3c2C#CCCO)cc1,/,/,12,30,/,29,/,
CCN(CC(=O)Nc1ccccc1C(F)(F)F)C(=O)c1cc(S(=O)(=O)N2CCCCCC2)ccc1OC,/,1,7,-2,1,3,/,
COC(=O)CCC(=O)OC1(C)C(=O)C2=CN(CCc3ccccn3)C(c3ccc(OC)cc3)=CC2=C(Br)C1=O (stereo unspecified),/,-8,73*,-88,-35,99*,41,
NC(=S)NNc1cc(Cl)cc(Cl)c1,10,5,0,1,20,71*,14,
Fc1cccc(Nc2ncnc3c2cnn3-c2ccccc2)c1,/,-1,24,14,16,70*,13,
CC1=NN(c2ccccc2)C(=O)/C1=C\c1sccc1C,27,7,28,-19,4,6,/,
CCCn1nc(C(=O)N2CCN(S(=O)(=O)c3ccc(C)c(C)c3)CC2)c2ccccc2c1=O,/,/,17,5,-12,2,/,
O=C(Nn1c(O)c(C=C2N=c3ccccc3=N2)sc1=S)c1ccc(Cl)cc1,25,7,12,-23,14,19,/,
CN(C)c1cccc2c1c(NC(=O)c1ccc(Cl)cc1)nn2C,14,-5,7,2,6,103*,73*,Diaphorase 10uM=31;Diaph ctr 30uM=52*
CCCCOC(=O)Nc1ccc(S(=O)(=O)Nc2onc(C)c2C)cc1,2,-3,-3,-5,-13,1,/,
Cc1sc(NC(=O)/C=C/C(=O)O)c(C(N)=O)c1-c1ccc(C(C)(C)C)cc1,-4,0,4,2,12,11,/,
O=C(CCC(=O)Nc1ccc(Cl)cc1Cl)N/N=C/c1ccc([N+](=O)[O-])o1,9,2,12,-8,11,62*,45,
COc1ccccc1/C=N/NC(=O)CSc1cc(C)nc2ccccc12,0,0,7,34,1,83*,68*,Diaphorase 10uM=69*;Diaph ctr 30uM=53*
O=C(Nc1ccccc1C(=O)Nc1nnc(C(F)(F)F)s1)c1ccccc1,-5,1,1,-3,6,74*,31,
SMILES,M18AAP inhibitor,EBNA-1 inh,Apaf1 inhib,UBC13 inh,ZTA counter,PfGluPho inh,PfG6PD confirm,others
COc1ccc(NC(=S)NNc2ccc(C(=O)O)cc2)cc1,26,-20,3,3,-12,14,/,
O=C(Nc1nccc(-c2cccs2)n1)c1ccccc1Cl,-1,3,1,8,0,142*,110*,Diaphorase 10uM=102*;Diaph ctr 30uM=81*
S=C(c1ccc(-c2ccccc2Cl)o1)N1CCOCC1,4,0,7,0,-3,62*,42,
N#C/C(=C\c1ccco1)C(=O)Nc1ccc(S(N)(=O)=O)cc1,3,-1,0,-18,4,-9,/,
CC(C)C(NC(=O)CCNC(=O)c1ccc(C(C)(C)C)cc1)c1nc2ccccc2[nH]1 (stereo unspecified),/,/,32,0,-12,-5,/,
Cc1cccc(CCN2C(N(C)C)=NC[C@@H]2CC(C)C)c1,/,6,-6,4,3,-5,/,
CN1OC[C@@H]2CN(C(=O)C(C)(C)C)[C@H](c3cccc(Oc4ccccc4)c3)C[C@@H]21,/,/,/,/,/,-17,/,
COc1ccc(NC(=O)c2ccc(OC(F)F)cc2)cc1Cl,-13,5,-2,0,-3,85*,2,
O=C(COc1ccc(Cl)cc1Cl)NCCN1CCCC1,/,/,/,/,/,12,/,
Cc1ccc(S(=O)(=O)NCc2ccccc2)cc1C(=O)N1CCCCC1,3,-17,9,4,-1,5,/,
O=C(NN=Cc1cccc([N+](=O)[O-])c1)c1cccc2ccccc12,/,/,/,/,/,16,/,
Cn1c(SCC(=O)N/N=C/c2cccs2)nc2ccccc21,-2,2,-1,8,-2,57,/,
CCN(CC)C(=O)c1ncn2c1c(=O)[nH]c1ccccc12,/,/,/,/,/,4,/,
Cc1nc2cc(NS(=O)(=O)c3cccc4cccnc34)ccc2s1,3,-21,6,-5,-14,61*,37,
CC(C)N(C)C1=CC(=O)C(N(C)C(C)C)=CC1=O,/,/,/,/,/,67*,6,
CCC1(C)CC(C(N)=S)CCO1 (stereo unspecified),-1,4,-3,6,-8,81*,64*,Diaphorase 10uM=-13;Diaph ctr 30uM=-15
CN(C(=S)Nc1ccc(Oc2ccccc2)cc1)c1ccc(O)cc1,9,4,/,/,10,78*,11,
CC(C)c1nnc(NC(=O)CSc2nnc(-c3ccco3)o2)s1,11,-12,-7,6,-2,32,/,
